Consider 41 molecules from PubChem BioAssay AID588386 (Southern Research Specialized Biocontainment Screening …, 2011).

Active and inactive are the calls of the source.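 The calls were made as follows: active = phage lysis blocked by at least 50% at any tested dose; inconclusive = replicate wells disagree with each other; inactive = the rest.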

Test system in the first assay: not listed separately
The assay can be described thus: inhibitors of K1F phage lysis, dose response, capsule biogenesis inhibitor project, E. coli UTI89, set 6 (AID 588386). Conditions: E. coli UTI89 K1F phage lysis inhibition, OD600; at 100 µM (top of the series). A digest of the protocol: (§1)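 test system = E. coli UTI89 (K1) plus phage-resistant kpsM mutant cultures | medium = LB growth medium | dosing = dose series from 100 down to 0.78 µM final, 1% DMSO | times = 1.25 h pre-phage, 3 h post-phage, 37 °C | signal = OD600 absorbance | evaluation = phage lysis judged from OD600 3 h after phage infection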
`O=C(Nc1ccc(F)cc1)c1ccc2nc[nH]c2c1`: the inhibition of phage lysis was 0.99% (inactive). On the same count and under the same terms, the figure for `O=C(Nc1ccccc1F)c1ccc2ncccc2c1` is -2.29% (inactive); for `O=C(Nc1ccc(C(F)(F)F)cc1)c1ccc2ncsc2c1` it is 16.7% (inactive).

Regarding `O=C(Nc1ccc(Br)cc1)c1ccc2nc[nH]c2c1`, the inhibition of phage lysis was 0% (inactive). Take `O=C(NCc1ccco1)c1ccc2ncccc2c1`: the inhibition of phage lysis was 0.91% (inactive). Turning to `COC(=O)c1ccc(NC(=O)c2ccc3ncsc3c2)cc1`, the inhibition of phage lysis is 11.5% (inactive).

As to `O=C(Nc1ccc(Br)cc1)c1ccc2[nH]ccc2c1`, the inhibition of phage lysis is 1.16% (inactive).

For the molecule `O=C(Nc1cccnc1)c1ccc2ncsc2c1`, the inhibition of phage lysis was 1.77% (inactive).

Regarding `O=C(Nc1ccc(Cl)cc1)c1ccc2[nH]ccc2c1`, the inhibition of phage lysis is 0.86% (inactive). Regarding `O=C(Nc1cccc(F)c1)c1ccc2[nH]ccc2c1`, the inhibition of phage lysis is -0.99% (inactive). Turning to `O=C(Nc1cccc(F)c1)c1ccc2nc[nH]c2c1`, the inhibition of phage lysis was 0% (inactive). For `O=C(Nc1ccc(Cl)cc1)c1ccc2ncccc2c1`, the inhibition of phage lysis is 1.19% (inactive). On to `O=C(Nc1ccncc1)c1ccc2ncccc2c1`, for which the inhibition of phage lysis was 0% (inactive). Take `O=C(Nc1ccc(Cl)cc1)c1ccc2ncsc2c1`: the inhibition of phage lysis was 1.47% (inactive). `O=C(NCc1ccco1)c1ccc2ncsc2c1`: the inhibition of phage lysis was 0.88% (inactive).

For the molecule `O=C(NCc1ccco1)c1ccc2nc[nH]c2c1`, the inhibition of phage lysis was 0% (inactive). With `COc1ccc(NC(=O)c2ccc3nc[nH]c3c2)cc1`, the inhibition of phage lysis is 0.32% (inactive). On the same count and under the same terms, the same measure for `O=C(Nc1ccc(C(F)(F)F)cc1)c1ccc2nc[nH]c2c1`: -0.68% (inactive). For `O=C(Nc1ccccn1)c1ccc2nc[nH]c2c1`, the inhibition of phage lysis is 0% (inactive). As to `O=C(NCc1ccco1)c1ccc2[nH]ccc2c1`, the inhibition of phage lysis is 0.86% (inactive).

Consider `O=C(Nc1ccc(C(F)(F)F)cc1)c1ccc2[nH]ccc2c1`, for which the inhibition of phage lysis is -0.66% (inactive).

For `O=C(Nc1cccnc1)c1ccc2ncccc2c1`, the inhibition of phage lysis is 0.61% (inactive). On the same count and under the same terms, the same measure for `O=C(Nc1ccccn1)c1ccc2ncccc2c1`: 1.21% (inactive); for `O=C(Nc1ccc(Cl)cc1)c1ccc2nc[nH]c2c1`: -0.32% (inactive). The same measure, in the same setting: the same measure for `O=C(Nc1cccc(F)c1)c1ccc2ncccc2c1`: -1.15% (inactive); for `O=C(Nc1ccccc1F)c1ccc2[nH]ccc2c1`: 0.33% (inactive).

Take `COc1ccc(NC(=O)c2ccc3[nH]ccc3c2)cc1`: the inhibition of phage lysis is -14.7% (inactive).

Take `O=C(Nc1cccnc1)c1ccc2[nH]ccc2c1`: the inhibition of phage lysis was 0.87% (inactive). Consider `O=C(Nc1ccc(F)cc1)c1ccc2ncccc2c1`, for which the inhibition of phage lysis was 0.3% (inactive). Take `O=C(Nc1ccccc1F)c1ccc2nc[nH]c2c1`: the inhibition of phage lysis is 0.34% (inactive). With `Cc1ccc(NC(=O)c2ccc3[nH]ccc3c2)cc1`, the inhibition of phage lysis is -2.3% (inactive). Turning to `O=C(Nc1ccc(Br)cc1)c1ccc2ncsc2c1`, the inhibition of phage lysis was 0% (inactive). Regarding `O=C(Nc1ccncc1)c1ccc2[nH]ccc2c1`, the inhibition of phage lysis is 0.29% (inactive). As to `O=C(Nc1ccc(F)cc1)c1ccc2[nH]ccc2c1`, the inhibition of phage lysis was -0.29% (inactive). Take `O=C(Nc1cccc(F)c1)c1ccc2ncsc2c1`: the inhibition of phage lysis is 0.9% (inactive). `COc1ccc(NC(=O)c2ccc3ncsc3c2)cc1`: the inhibition of phage lysis is 3.54% (inactive). On the same count and under the same terms, the figure for `O=C(Nc1ccccc1F)c1ccc2ncsc2c1` is 0.6% (inactive). `Cc1ccc(NC(=O)c2ccc3ncsc3c2)cc1`: the inhibition of phage lysis is 0% (inactive).

With `O=C(Nc1ccc(F)cc1)c1ccc2ncsc2c1`, the inhibition of phage lysis was -0.68% (inactive). Same read-out and setting: the same measure for `COC(=O)c1ccc(NC(=O)c2ccc3[nH]ccc3c2)cc1`: 0.87% (inactive).

The subject of the next assay is E. coli UTI89 K1F phage lysis inhibition, OD600. Described as above.
Settings: not given
A digest of the protocol:
as §1
Consider `O=C(Nc1ccncc1)c1ccc2ncsc2c1`, for which the IC50 was 1.64 µM.

For orientation: IC50 means the concentration needed to halve the response being measured.
